The results in this text go back to ChEMBL document CHEMBL5338759, “N-Phenyl-1-(phenylsulfonyl)-1H-1,2,4-triazol-3-amine as a New Class of HIV-1 Non-nucleoside Reverse Transcriptase Inhibitor” (J Med Chem, 2023).

The subject of one series is TZM. The experiment in a line: Cytotoxicity against human TZM-bl cells assessed as reduction in cell viability by MTS assay. It counts as functional.
Series [1] can be described thus: Metabolic stability in mouse liver microsome measured up to 60 mins presence of NADPH. The note with it: microsomes, 1 h. It counts as ADME.
A short description of series [2]: Cmax in BALB/c mouse plasma at 250 mg/kg, IG measured at 0.5 to 24 hrs by HPLC-MS analysis. In kind it is ADME, organism-based. Set-up: time lower 0.5 hrs, dose 250 mg/kg, time upper 24 hrs, route ig. The conditions noted are these: in vivo, po. A digest of the protocol:
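Mice (~20 g; food withheld 1 h before and after dosing), single dose as 0.5 ml suspension in 1% CMC/0.05% Tween 80 by gavage. Three animals per time point (0.5–24 h). Heparinized plasma frozen at -20°C, quantified by UPLC-ESI(+)-QTOF-MS (EIC m/z 476.0691) against plasma-matrix standards. LLOQ 5 ng/ml, lower values set to 2.5 ng/ml. Noncompartmental analysis.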

Series [3] in a line: Subacute toxicity in BALB/c mouse assessed as pathological change in liver at 25 to 250 mg/kg, IG measured daily for 30 days by H and E staining based histological analysis. In kind it is organism-based. The conditions noted are these: in vivo, po, 720 h, dose 25-250 mg/kg, time 30 day. A digest of the protocol: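 Male Balb/C mice (17 per group) received 25 or 250 mg/kg intragastrically in 1% starch gel once daily for 30 days, against starch gel controls. Internal organs were examined macroscopically after the study. Sections were paraffin-embedded and stained with hematoxylin and eosin.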

A short description of series [4]: Subacute toxicity in BALB/c mouse assessed as reduction in alkaline phosphatase level at 250 mg/kg, IG measured daily for 30 days. The conditions noted are these: in vivo, po, 720 h, time 30 day. It counts as organism-based. Summed up: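 Dosing was daily intragastric 25 or 250 mg/kg in 1% starch gel (0.2 ml/20 g) for 30 days in male Balb/C mice, 17 per group, with starch gel controls. After the final dose, mice were fasted for 2 h with water available, then bled. Serum was clotted for 30 min at room temperature and centrifuged at 3500 rpm. Total protein, urea, creatinine, AST, ALT and alkaline phosphatase were assayed and compared by Mann-Whitney with Holm-Šídák, p < 0.05.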

Series [5] is described as follows: Subacute toxicity in BALB/c mouse assessed as reduction in hemoglobin level at 25 to 250 mg/kg, IG measured daily for 30 days. In kind it is organism-based. The note with it: in vivo, po, 720 h, dose 25-250 mg/kg, time 30 day.
A short description of series [6]: Subacute toxicity in BALB/c mouse assessed as reduction in hematocrit level at 25 to 250 mg/kg, IG measured daily for 30 days. In kind it is organism-based. The note with it: in vivo, po, 720 h, dose 25-250 mg/kg, time 30 day.
Series [7] can be described thus: Subacute toxicity in BALB/c mouse assessed as reduction in reticulocytes count at 25 to 250 mg/kg, IG measured daily for 30 days. In kind it is organism-based. The conditions noted are these: in vivo, po, 720 h, dose 25-250 mg/kg, time 30 day.
A short description of series [8]: Subacute toxicity in BALB/c mouse assessed as effect on lung weight at 25 to 250 mg/kg, IG measured daily for 30 days. The note with it: in vivo, po, 720 h, dose 25-250 mg/kg, time 30 day. In kind it is organism-based.
Series [9] in a line: Neurotoxicity in mouse primary neurons assessed as loss of MAP-2 intensity at 0.0001 to 10 uM incubated for 48 hrs by semi-quantitative analysis. The conditions noted are these: neuron.

For `N#C/C=C/c1ccc2c(S(=O)(=O)n3nc(Nc4ccc(C#N)c(Cl)c4)nc3N)cccc2c1`, the CC50 with TZM amounted to 4.8 µM. Moreover, the Stability result in [1] is “Stable”. The compound further yielded a Cmax in series [2] of 81.4 ng/mL. Further, the Activity result in [3] is given as “Toxic”; in [4], “Non-Toxic”; in series [5], “Non-Toxic”; in [6], “Non-Toxic”; in series [7] it was “Non-Toxic”; in series [8] it was “Non-Toxic”. Also, the Activity result in [9] is “Non-Toxic”.
